In ChEMBL document CHEMBL2203081 (Bioorg Med Chem Lett, 2012):

Columns and labels:
[1] = target: Casein kinase I isoform gamma-2 (Homo sapiens) (UniProt P78368); assay: Inhibition of CSNK1G2 assessed as residual activity at 10 uM relative to control
Summary of the method: (§1)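 Competition kinase-binding assay (KINOMEscan) across a non-redundant panel of 329 kinases beyond the radiometric panel; residual binding expressed relative to control.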

[2] = target: Macrophage colony-stimulating factor 1 receptor (Homo sapiens) (UniProt P07333); assay: Inhibition of CSF1R assessed as residual activity at 10 uM relative to control; summary of the method: as §1
Macrophage colony-stimulating factor 1 receptor (Homo sapiens), sequence (P07333 whole entry): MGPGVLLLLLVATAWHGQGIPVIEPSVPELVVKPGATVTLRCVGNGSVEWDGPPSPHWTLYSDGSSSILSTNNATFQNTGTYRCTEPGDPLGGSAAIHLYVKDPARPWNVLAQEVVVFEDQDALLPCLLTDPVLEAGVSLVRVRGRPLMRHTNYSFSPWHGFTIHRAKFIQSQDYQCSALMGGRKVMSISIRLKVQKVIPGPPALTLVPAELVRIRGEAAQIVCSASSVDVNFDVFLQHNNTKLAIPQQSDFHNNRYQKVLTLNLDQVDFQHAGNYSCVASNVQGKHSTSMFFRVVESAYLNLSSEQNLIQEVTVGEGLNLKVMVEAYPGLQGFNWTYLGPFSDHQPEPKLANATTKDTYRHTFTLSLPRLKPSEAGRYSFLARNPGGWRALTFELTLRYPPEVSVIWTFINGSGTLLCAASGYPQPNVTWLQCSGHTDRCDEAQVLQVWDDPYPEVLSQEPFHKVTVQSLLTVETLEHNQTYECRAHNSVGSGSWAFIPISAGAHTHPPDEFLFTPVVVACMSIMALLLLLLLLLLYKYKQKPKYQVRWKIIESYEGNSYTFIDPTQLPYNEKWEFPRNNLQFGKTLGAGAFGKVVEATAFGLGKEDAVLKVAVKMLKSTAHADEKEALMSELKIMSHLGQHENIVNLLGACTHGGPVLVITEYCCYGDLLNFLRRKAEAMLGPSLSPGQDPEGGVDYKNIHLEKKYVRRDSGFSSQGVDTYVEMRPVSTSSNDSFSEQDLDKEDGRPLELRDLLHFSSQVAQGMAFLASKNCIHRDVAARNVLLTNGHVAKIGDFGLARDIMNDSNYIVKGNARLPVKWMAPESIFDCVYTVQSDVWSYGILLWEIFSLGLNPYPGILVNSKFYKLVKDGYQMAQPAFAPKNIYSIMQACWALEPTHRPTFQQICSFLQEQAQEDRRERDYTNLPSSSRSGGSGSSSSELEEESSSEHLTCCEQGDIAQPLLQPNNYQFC

[3] = target: Dual specificity protein kinase CLK3 (Homo sapiens) (UniProt P49761); assay: Inhibition of CLK3 assessed as residual activity at 10 uM relative to control; summary of the method: as §1
[4] = target: T1, Serine/threonine-protein kinase STK11 (Homo sapiens) (UniProt Q15831); assay: Inhibition of LKB1 assessed as residual activity at 1 uM
T1 sequence (whole entry): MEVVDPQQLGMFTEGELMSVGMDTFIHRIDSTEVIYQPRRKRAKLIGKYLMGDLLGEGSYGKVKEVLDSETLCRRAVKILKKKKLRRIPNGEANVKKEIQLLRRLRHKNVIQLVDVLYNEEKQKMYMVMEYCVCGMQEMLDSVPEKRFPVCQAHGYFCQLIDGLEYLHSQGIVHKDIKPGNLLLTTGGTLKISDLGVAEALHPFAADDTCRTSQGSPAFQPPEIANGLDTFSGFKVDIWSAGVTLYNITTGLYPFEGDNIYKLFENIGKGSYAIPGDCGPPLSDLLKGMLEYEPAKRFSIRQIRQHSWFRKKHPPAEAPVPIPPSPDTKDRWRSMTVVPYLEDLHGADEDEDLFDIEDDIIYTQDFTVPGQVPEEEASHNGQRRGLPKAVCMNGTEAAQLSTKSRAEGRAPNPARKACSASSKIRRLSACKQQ

[5] = tested on: Mast/stem cell growth factor receptor Kit (Homo sapiens), P10721 [V559D,T670I]; assay: Inhibition of KIT V559D,T670I mutant assessed as residual activity at 10 uM relative to control
[6] = target: Tyrosine-protein kinase BTK (Homo sapiens) (UniProt Q06187); assay: Inhibition of BTK assessed as residual activity at 10 uM relative to control
[7] = target: Activin receptor type-1B (Homo sapiens) (UniProt P36896); assay: Inhibition of ACVR1B assessed as residual activity at 10 uM relative to control
Activin receptor type-1B (Homo sapiens), sequence (P36896 whole entry): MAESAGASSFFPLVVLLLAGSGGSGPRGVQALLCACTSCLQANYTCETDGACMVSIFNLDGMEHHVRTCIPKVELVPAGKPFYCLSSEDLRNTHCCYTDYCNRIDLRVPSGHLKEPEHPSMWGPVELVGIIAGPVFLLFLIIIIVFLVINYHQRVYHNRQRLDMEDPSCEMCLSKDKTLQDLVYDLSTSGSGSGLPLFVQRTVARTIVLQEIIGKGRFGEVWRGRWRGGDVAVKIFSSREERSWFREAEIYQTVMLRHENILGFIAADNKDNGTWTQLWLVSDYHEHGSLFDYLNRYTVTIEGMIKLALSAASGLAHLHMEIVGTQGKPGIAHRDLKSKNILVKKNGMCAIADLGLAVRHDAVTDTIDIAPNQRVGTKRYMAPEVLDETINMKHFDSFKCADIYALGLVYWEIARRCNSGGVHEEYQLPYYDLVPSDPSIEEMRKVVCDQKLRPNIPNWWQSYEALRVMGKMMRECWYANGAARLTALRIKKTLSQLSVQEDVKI

[8] = target: Serine/threonine-protein kinase PLK2 (Homo sapiens) (UniProt Q9NYY3); assay: Inhibition of PLK2 assessed as residual activity at 10 uM relative to control
Serine/threonine-protein kinase PLK2 (Homo sapiens), sequence (Q9NYY3 whole entry, looked up): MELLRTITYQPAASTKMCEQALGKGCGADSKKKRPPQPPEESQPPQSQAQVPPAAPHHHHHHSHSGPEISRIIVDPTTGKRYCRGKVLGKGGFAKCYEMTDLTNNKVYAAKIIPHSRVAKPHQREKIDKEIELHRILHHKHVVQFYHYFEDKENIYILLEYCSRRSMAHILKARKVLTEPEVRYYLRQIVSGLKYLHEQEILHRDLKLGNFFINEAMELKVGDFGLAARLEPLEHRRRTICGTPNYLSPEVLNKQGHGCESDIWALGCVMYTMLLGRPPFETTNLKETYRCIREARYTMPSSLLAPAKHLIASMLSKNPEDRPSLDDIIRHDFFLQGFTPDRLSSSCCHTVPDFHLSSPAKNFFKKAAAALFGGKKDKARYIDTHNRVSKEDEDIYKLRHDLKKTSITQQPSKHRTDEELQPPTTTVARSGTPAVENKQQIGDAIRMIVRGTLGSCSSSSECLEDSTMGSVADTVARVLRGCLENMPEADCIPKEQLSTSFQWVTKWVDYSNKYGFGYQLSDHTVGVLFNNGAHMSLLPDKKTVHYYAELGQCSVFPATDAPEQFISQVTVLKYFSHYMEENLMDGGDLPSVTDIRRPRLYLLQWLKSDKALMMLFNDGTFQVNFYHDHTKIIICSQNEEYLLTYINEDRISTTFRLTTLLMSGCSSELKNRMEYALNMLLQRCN

[9] = target: Phosphatidylinositol 4-phosphate 5-kinase type-1 alpha (Homo sapiens) (UniProt Q99755); assay: Inhibition of PIP5K1A assessed as residual activity at 10 uM relative to control
Phosphatidylinositol 4-phosphate 5-kinase type-1 alpha (Homo sapiens), sequence (Q99755 whole entry): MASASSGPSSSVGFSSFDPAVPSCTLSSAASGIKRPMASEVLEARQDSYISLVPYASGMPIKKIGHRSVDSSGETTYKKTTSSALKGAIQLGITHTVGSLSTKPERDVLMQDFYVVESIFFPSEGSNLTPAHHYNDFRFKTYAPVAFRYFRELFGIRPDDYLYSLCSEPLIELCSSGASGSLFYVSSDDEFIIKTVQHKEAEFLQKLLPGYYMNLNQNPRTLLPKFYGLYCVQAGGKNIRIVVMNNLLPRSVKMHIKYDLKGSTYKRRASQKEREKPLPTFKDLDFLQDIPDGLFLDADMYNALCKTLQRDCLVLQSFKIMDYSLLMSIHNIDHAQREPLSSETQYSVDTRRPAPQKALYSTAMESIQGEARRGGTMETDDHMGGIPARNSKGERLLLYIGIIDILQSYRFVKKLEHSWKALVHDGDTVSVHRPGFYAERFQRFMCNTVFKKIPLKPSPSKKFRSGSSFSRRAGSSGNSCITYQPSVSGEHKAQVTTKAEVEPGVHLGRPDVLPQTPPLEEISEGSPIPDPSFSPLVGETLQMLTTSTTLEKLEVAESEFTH

[10] = tested on: Tyrosine-protein kinase ABL1 (Homo sapiens), P00519 [F317I]; assay: Inhibition of phosphorylated ABL1 F317I mutant assessed as residual activity at 10 uM relative to control
Tyrosine-protein kinase ABL1 (Homo sapiens), P00519 [F317I], sequence (P00519 whole entry F317I): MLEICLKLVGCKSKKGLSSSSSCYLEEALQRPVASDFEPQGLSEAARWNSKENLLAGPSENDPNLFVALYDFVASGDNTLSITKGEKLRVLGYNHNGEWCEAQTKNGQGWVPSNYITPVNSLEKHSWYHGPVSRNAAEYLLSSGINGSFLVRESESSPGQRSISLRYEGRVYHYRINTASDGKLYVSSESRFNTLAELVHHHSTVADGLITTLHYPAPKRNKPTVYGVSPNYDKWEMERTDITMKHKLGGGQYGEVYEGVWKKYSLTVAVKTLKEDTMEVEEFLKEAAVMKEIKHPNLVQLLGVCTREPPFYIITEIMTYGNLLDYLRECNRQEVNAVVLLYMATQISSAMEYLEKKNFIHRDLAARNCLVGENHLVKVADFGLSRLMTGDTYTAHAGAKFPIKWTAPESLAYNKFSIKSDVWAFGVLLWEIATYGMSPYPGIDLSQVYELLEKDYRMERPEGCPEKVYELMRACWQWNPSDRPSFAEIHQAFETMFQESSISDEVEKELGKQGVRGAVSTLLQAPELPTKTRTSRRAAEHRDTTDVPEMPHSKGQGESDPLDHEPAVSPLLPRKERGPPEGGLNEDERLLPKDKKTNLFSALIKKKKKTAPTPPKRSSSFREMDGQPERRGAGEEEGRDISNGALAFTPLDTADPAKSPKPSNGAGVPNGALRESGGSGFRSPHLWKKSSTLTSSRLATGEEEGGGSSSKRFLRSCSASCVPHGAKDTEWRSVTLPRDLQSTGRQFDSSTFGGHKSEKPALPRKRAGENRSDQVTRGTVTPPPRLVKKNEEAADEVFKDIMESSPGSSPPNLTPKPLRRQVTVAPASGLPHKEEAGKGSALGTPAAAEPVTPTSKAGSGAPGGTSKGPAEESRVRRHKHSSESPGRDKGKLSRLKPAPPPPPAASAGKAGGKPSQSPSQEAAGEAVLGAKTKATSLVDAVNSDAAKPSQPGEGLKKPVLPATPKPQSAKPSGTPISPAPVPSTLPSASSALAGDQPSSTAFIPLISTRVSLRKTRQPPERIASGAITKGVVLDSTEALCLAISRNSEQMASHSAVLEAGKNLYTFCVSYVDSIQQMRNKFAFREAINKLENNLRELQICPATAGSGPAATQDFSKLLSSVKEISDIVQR

Brain = assay: AUClast in Swiss albino mouse brain at 1 mg/kg, iv; type: ADME, organism-based; set-up: dose 1 mg/kg, route intravenous, time 0 - last; settings: in vivo
Summary of the method: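 Male Swiss Albino mice, single dose given intravenously (1 mg/kg) or orally (10 mg/kg). Drug measured in plasma and brain, with AUClast taken for each. The brain/plasma ratio is based on AUClast, and oral bioavailability is derived from the IV and PO plasma data.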

[11] = target: Serine/threonine-protein kinase WNK1 (Homo sapiens) (UniProt Q9H4A3); assay: Inhibition of WNK1 assessed as residual activity at 1 uM
[12] = target: Mitogen-activated protein kinase 11 (Homo sapiens) (UniProt Q15759); assay: Inhibition of p38-beta assessed as residual activity at 10 uM relative to control
Mitogen-activated protein kinase 11 (Homo sapiens), sequence (Q15759 whole entry): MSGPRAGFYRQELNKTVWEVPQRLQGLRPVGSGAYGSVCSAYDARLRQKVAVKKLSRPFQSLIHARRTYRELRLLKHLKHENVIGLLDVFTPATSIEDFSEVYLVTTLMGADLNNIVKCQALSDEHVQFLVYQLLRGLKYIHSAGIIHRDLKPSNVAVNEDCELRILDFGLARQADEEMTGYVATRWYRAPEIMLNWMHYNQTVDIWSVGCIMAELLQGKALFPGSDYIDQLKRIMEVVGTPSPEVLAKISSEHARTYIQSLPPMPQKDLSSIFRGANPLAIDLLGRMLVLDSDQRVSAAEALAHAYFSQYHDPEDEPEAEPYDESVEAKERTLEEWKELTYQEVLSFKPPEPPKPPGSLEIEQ

Casein kinase I isoform gamma-2 (Homo sapiens), sequence (P78368 whole entry, looked up, canonical isoform): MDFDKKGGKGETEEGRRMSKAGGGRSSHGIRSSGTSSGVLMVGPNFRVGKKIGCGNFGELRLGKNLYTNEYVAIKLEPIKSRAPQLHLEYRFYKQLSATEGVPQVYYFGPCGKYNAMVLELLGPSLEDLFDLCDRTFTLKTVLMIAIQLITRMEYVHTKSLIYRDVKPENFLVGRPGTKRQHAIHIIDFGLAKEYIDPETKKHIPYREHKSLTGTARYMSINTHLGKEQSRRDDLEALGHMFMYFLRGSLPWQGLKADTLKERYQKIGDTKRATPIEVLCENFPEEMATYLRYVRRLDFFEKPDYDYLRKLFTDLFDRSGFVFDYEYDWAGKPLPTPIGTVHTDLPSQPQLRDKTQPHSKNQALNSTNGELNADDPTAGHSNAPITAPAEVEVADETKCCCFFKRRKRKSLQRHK

`O=C(Nc1cccnc1)c1cc(-c2ccnc(F)c2)ccc1OCc1ccccc1` gave an Activity [1] of 27%, an Activity [2] of 68% and an Activity [3] of 58%. For the same compound, the Activity [4] was 97%, the Activity [5] was 52% and the Activity [6] was 64%. It also gave an Activity [7] of 43%, an Activity [8] of 69% and an Activity [9] of 73%. It also gave an Activity [10] of 38%, an AUClast (Brain) of 708.7 ng·h/mL and an Activity [11] of 104%. It also gave an Activity [12] of 74%.
